Structures are written as SMILES. Activity calls are given as the source filed them. The calls are words filed in the database; no cut-off is given here.

Assay [1] deals with PC-3M. The assay can be described thus: (§1) Cytotoxicity in human PC3M cells assessed as inhibition of cell proliferation upto 50 uM after 3 days by MTT assay. The class given is functional. The procedure, abridged:
(§2)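 Metastatic variant PC3-M human prostate cancer cells in exponential growth exposed 3 days to 0−50 μM of each racemate or enantiomer; viability by MTT, absorbance at 540 nm. CC50 derived from the concentration-response. For the 50 μM readout, absorbance at 72 h compared with untreated cells at the start (t = 0 h).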

Assay [2] can be described thus: as §1. In kind it is functional, PC-3M. The method in brief:
as §2

Assay [3] is described as follows: Cytotoxicity in human PC3M cells assessed as inhibition of cell proliferation after 3 days by MTT assay. In kind it is functional. To be noted: PC-3M, 72 h. The procedure, abridged:
as §2
A general note: Tetrazolium dyes change colour on reduction, which living cells bring about.

Assay [4] deals with PC-3M. The assay can be described thus: Inhibition of MMP-2 mRNA expression in human PC3M cells at 3 uM after 3 days by qRT-PCR analysis relative to untreated control. In kind it is functional. To be noted: 72 h. On the technique in general: In qPCR the cycle at which signal appears reflects the starting amount.

The inhibition is how much of the control response was suppressed. As to `CC(C)=CCc1cc(C2CC(=O)c3ccc(O)cc3O2)ccc1O` (racemic), the inhibition entry in the assay on PC-3M [1] was “Active”.

Take `CC(C)=CCc1cc([C@@H]2CC(=O)c3ccc(O)cc3O2)ccc1O`: the inhibition entry with PC-3M [1] is “Active”. Broadly, the CC50 is the concentration at which the toxic effect on the cells reaches its halfway point. With `COc1c(CC=C(C)C)cc([C@@H]2CC(=O)c3ccc(O)cc3O2)cc1CC=C(C)C`, the inhibition entry in the assay on PC-3M [1] is “Active”. In assay [2], the “fold change (FC)” value was determined as 2. In addition, in assay [3], the CC50 was found to be 12 µM. For `CC(C)=CCc1cc([C@H]2CC(=O)c3ccc(O)cc3O2)ccc1O`, in the assay on PC-3M [1], the inhibition entry is “Active”. Turning to `CC1(C)C=Cc2cc([C@H]3CC(=O)c4ccc(O)cc4O3)ccc2O1`, the inhibition entry in the assay on PC-3M [1] was “Active”. In the case of `COc1c(CC=C(C)C)cc([C@H]2CC(=O)c3ccc(O)cc3O2)cc1CC=C(C)C`, the inhibition entry in the assay with PC-3M [1] was “Active”. In addition, in assay [3], the CC50 was found to be 46 µM. As for `COc1c(CC=C(C)C)cc(C2CC(=O)c3ccc(O)cc3O2)cc1CC=C(C)C` (racemic), in the assay on PC-3M [1], the inhibition result was “Active”. Besides, in assay [3], the CC50 came out at 33 µM. Take `CC(C)=CCc1cc([C@H]2CC(=O)c3ccc(O)cc3O2)cc2c1OC(C)(C)C=C2`: the inhibition result with PC-3M [1] is “Active”. In assay [3], the CC50 turned out to be 42 µM. This molecule also returned an inhibition at 3 µM with PC-3M [4] of 65%. For `CC1(C)C=Cc2cc(C3CC(=O)c4ccc(O)cc4O3)ccc2O1` (racemic), in the assay on PC-3M [1], the inhibition entry is “Active”.

Regarding `CC1(C)C=Cc2cc([C@@H]3CC(=O)c4ccc(O)cc4O3)ccc2O1`, the inhibition entry in the assay on PC-3M [1] was “Active”. For `CC(C)=CCc1cc(C2CC(=O)c3ccc(O)cc3O2)cc2c1OC(C)(C)C=C2` (racemic), the inhibition entry with PC-3M [1] was “Active”. Further, the CC50 in assay [3] was 57 µM.

These data come from ChEMBL document CHEMBL1687689, “Concise syntheses of the abyssinones and discovery of new inhibitors of prostate cancer and MMP-2 expression” (2010).
